# Screening results from PubChem.
# An excerpt weighted towards active compounds, which were near 6.4% of everything screened.
# Jurkat tox 60K: reduces viability or proliferation of Jurkat cells. Jurkat E6.1 viability, ATP luminescence, 48 h. inhibition, % at 4 µM. hit rate 1.2% among 56,000;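 active means inhibition above the mean inhibition of all tested compounds plus 3 SD, cut at about 28% in these data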
# Ecoli tolC: E. coli tolC mutant growth inhibition. growth inhibition, % at 10 µM (by protocol). AID 573. E. coli BW25113 tolC mutant growth, OD615. hit rate 2.2% among 65,000;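 active means growth inhibition at or above a cutoff equal to the mean over every tested compound plus 3 SD, cut at about 60% in these data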;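 further: growth measured after 20 h incubation at 37 °C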
#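 signal = optical density read at 615 nm | test system = E. coli ΔtolC::kan strain BW25113 | timing = 20 h compound exposure of bacteria at 37 °C | buffer or medium = LB medium plus 50 µg/mL kanamycin | compound dosing = 10 µM final, single dose | evaluation = % inhibition of E. coli growth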
# H69AR inhibit: blocks growth of human H69AR lung tumor cells; H69AR lung tumor viability, ATP luminescence, 72 h; hits give low values; viability, % at 10 µM; hit rate 6% among 85,000; AID 598;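 active means viability at or below 40%; inactive means viability above 40%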;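 further: multidrug resistant small cell line overexpressing MRP-1 efflux transporter; 100% = mean luminescence of untreated control wells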
# Ecoli WT expand: blocks growth of wild type E. coli BW25113; OD600 absorbance; hit rate 0.15% among 98,000; growth inhibition, % at 100 µM;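 active means growth inhibition above about 50% at one test dose, limit read from the data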;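 further: growth measured after 20 h incubation at 37 °C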
# HUVEC prolif 384: inhibitors of human endothelial cell proliferation. HUVEC proliferation, CellTiter-Glo luminescence, 72 h; hits give low values. viability, % at 10 µM (by protocol). hit rate 1.1% among 86,000;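 active means viability at or below 30%; inactive means viability above 30%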;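 further: 100% = median luminescence of DMSO-only cell control wells on each plate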
# Lung fibro prol: blocks proliferation of human lung fibroblasts; hit rate 1.1% among 85,000; viability, % at 10 µM; LL 47 human lung fibroblast viability, ATP luminescence; hits give low values;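 active means viability at or below 50% in the single dose screen; inactive means viability above 50%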;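 further: compound exposure lasted 72 h before the ATP readout; 100% = median luminescence of untreated cell-only wells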
#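 Material: human lung fibroblast line LL 47, low passage; Evaluation: viability percentage against median untreated-cell control; Buffer or medium: 15% FBS in IMEM; Incubation: 72 h compound exposure at 37 °C after overnight plating; Dosing: 0.1% DMSO in all compound wells; Measured by: CellTiter-Glo luminescence.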
# Active calls of the source: *; x = no result shown.
SMILES,Jurkat tox 60K,Ecoli tolC,H69AR inhibit,Ecoli WT expand,HUVEC prolif 384,Lung fibro prol
C/C=C/COC(=O)c1[nH]c2c(c1C)C(=O)CC(c1ccco1)C2 (centres undefined),99*,7,29*,1,42,53
COc1cccc(-n2c(SCC(N)=O)nc3c([nH]c4ccccc43)c2=O)c1,x,8,23*,5,72,66
O=C(/C=C/Sc1ccccc1)c1ccc(Cl)cc1,x,x,1.6*,-10,49,33*
O=C(COC(=O)Cc1cn2ccsc2n1)Nc1nc2ccccc2s1,3,3,7.2*,7,96,93
CC1(C)CC2CC(C)(CN2CC(=O)C(C#N)c2ccccc2)C1 (centres undefined),-2,5,99,2,97,91
COc1ccccc1N1CCN(C(=O)CCNS(=O)(=O)c2ccc3c(c2)CCC(=O)N3)CC1,-8,-15,93,-5,111,93
Cc1ccccc1SCC(=O)NC1CCOC1=O (centres undefined),5,-2,96,6,90,104
CCOc1ccc(C2=Nn3c(nnc3-c3ccc(OC)cc3)SC2)cc1,62*,-3,14*,-5,49,49*
CCOc1ccc(NS(=O)(=O)c2ccc(NS(=O)(=O)c3ccccc3)cc2)cc1,x,x,63,2,83,93
CCOCCOC(=O)c1[nH]c2c(c1C)C(=O)CC(c1ccc(N(C)C)cc1)C2 (centres undefined),1,1,x,2,x,x
Cc1ccc(C(=O)Nc2ccc3c(c2)CCC3)o1,9,22,84,5,82,97
O=C1c2ccccc2C(O)(Cc2ccccc2)N1C1CCCCC1 (centres undefined),-2,100*,84,-4,89,100
Cc1ccc(NC(=O)c2ccc(Cl)c(N3C(=O)C=CC3=O)c2)cc1,x,x,x,9,x,x
O=C(CCN1CCN(c2ccc(F)cc2)CC1)Nc1ccc(F)cc1,4,-12,84,-9,94,95
CC1CN(S(=O)(=O)c2ccc(C(=O)Nc3nnc(-c4ccc5c(c4)CCCC5)o3)cc2)CC(C)O1 (centres undefined),-6,97*,17*,4,7.0*,39*
Fc1ccc(/C=N/c2c(-c3ccc(F)cc3)nc3n2CCS3)cc1,x,x,76,-7,89,100
COc1ccccc1C(=O)Nc1nnc(-c2ccc3c(c2)CCCC3)o1,-3,98*,46,-10,58,89
O=S(=O)(/C=C/c1ccccc1)Oc1ccccc1,x,x,7.4*,28,77,64
CCCCCCn1cnc2c(c1=O)c1nc3ccccc3nc1n2/N=C/c1ccco1,1,26,85,-7,74,97
CC(C)NC(=O)C(=O)NCCc1ccc(Cl)cc1,x,x,106,6,101,104
Cc1ccc2[nH]c(=O)c(CN(Cc3nnnn3Cc3ccccc3)C3CCCC3)cc2c1,4,74*,41,-4,65,92
COc1ccccc1C1CC(c2ccc(Cl)cc2)Nc2ncnn21 (centres undefined),2,60*,77,10,92,91
N#CC1=C(c2ccccc2)/C(=C/c2ccccc2)OC1=O,x,x,4.0*,-9,28*,5.4*
CCOC(=O)Cc1cnc(NC(=O)c2ccccc2)s1,4,-9,93,-4,94,106
Cc1cc(NC(=O)CSc2nc(-c3ccco3)cc(C(F)(F)F)n2)no1,59*,-12,x,x,x,x
SMILES,Jurkat tox 60K,Ecoli tolC,H69AR inhibit,Ecoli WT expand,HUVEC prolif 384,Lung fibro prol
Cc1ccc(-c2nnc(SCC(=O)N3CC(C)CC(C)C3)o2)cc1C (centres undefined),-7,97*,85,-8,103,105
Oc1ccc(CN2CCCCC2)c2cccnc12,x,x,0.7*,x,63,3.1*
Cc1cc(C(=O)CN2C(=O)NC3(CCCCC3)C2=O)c(C)n1Cc1ccc2c(c1)OCO2,4,9,97,-2,82,80
O=C(CN1CCOCC1)Nc1ncccn1,x,-11,90,-4,111,111
Nc1c(C(=O)OCC2CCCO2)c2nc3ccccc3nc2n1C1CCCC1 (centres undefined),6,41,15*,11,54,70
N#Cc1cc(C(=O)c2cc(Br)ccc2O)cn(C2CCCCC2)c1=O,x,x,13*,-1,98,93
